One block for each compound: values may come before it. Residues, ends and D or L forms follow the SMILES beside them.
What was measured:
LGN TPR repeats = molecular target: T1, LGN TPR repeats (Mus musculus, UniProt Q8VDU0); settings: fit of the LGN TPR0-7/NuMA fluorescence polarization binding curve; Fig. 2C
T1 sequence (Q8VDU0 22-357): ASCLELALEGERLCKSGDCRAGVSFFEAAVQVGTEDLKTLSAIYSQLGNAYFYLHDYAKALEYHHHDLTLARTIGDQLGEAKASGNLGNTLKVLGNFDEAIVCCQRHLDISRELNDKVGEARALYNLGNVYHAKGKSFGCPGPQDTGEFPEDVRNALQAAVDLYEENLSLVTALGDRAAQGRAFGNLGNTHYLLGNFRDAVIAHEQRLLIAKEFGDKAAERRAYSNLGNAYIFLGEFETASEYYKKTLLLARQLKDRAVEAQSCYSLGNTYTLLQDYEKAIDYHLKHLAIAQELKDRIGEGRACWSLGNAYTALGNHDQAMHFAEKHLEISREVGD
How it was run: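 Fluorescence polarization at 25 °C using a fluorimeter with an automated polarizer. A FITC-labeled human NuMA peptide (~1 μM) was titrated with mouse LGN TPR0-7 in 50 mM Tris pH 8.0, 100 mM NaCl, 1 mM DTT, 1 mM EDTA. The LGN fragment was expressed from a modified pET32a vector in E. coli BL21(DE3) at 16°C and purified by Ni2+-NTA then size-exclusion chromatography.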

[1] = molecular target: FITC-labeled NuMA peptide (aa 1886-1912) (human) (UniProt Q14980); assay: fluorescence polarisation + ITC
[2] = molecular target: mInsc22 (aa 19-40), peptide of the fluorescence assays (mouse); assay: fluorescence polarisation
Mud peptide (Drosophila) = assay: fluorescence polarisation
[3] = molecular target: NuMA_C (1898-1912) (human) (UniProt Q14980); assay: fluorescence polarisation
[4] = molecular target: NuMA_N (1885-1898) (human) (UniProt Q14980); assay: fluorescence polarisation
[5] = molecular target: mInsc38 (aa 20-57) (mouse); assay: fluorescence polarisation

Hill coefficient of LGN/NuMA binding curve (LGN TPR repeats): ~2.0
Compound: CC[C@H](C)[C@H](NC(=O)[C@H](CCCNC(=N)N)NC(=O)[C@H](CC(N)=O)NC(=O)[C@H](Cc1c[nH]c2ccccc12)NC(=O)[C@H](CC(=O)O)NC(=O)[C@H](CC(=O)O)NC(=O)[C@H](CC(C)C)NC(=O)[C@H](CCC(N)=O)NC(=O)[C@H](CCC(=O)O)NC(=O)[C@@H]1CCCN1C(=O)[C@H](CCC(=O)O)NC(=O)[C@H](CC(=O)O)NC(=O)[C@H](CCC(N)=O)NC(=O)[C@H](CS)NC(=O)[C@@H](NC(=O)CNC(=O)[C@H](CCSC)NC(=O)[C@H](Cc1ccc(O)cc1)NC(=O)[C@H](Cc1ccccc1)NC(=O)[C@H](CO)NC(=O)[C@@H](N)CC(N)=O)[C@@H](C)O)C(=O)N[C@@H](C)C(=O)N[C@@H](CCC(=O)O)C(=O)N[C@@H](CC(C)C)C(=O)N[C@@H](CCC(N)=O)C(=O)N[C@@H](CCC(N)=O)C(=O)N[C@@H](CCCNC(=N)N)C(=O)O [NuMA] (H-NSFYMGTCQDEPEQLDDWNRIAELQQR-OH; N-terminus and C-terminus assumed)

Kd [1]: 60 nM
Compound: LGN (aa 15-479) (domain or fragment)

fold decrease in NuMA binding (against the longer LGN fragments) [1]: 200 fold
Compound: LGN (aa 27-350) (domain or fragment)

fold decrease in binding affinity (against LGN TPR0-7) [2]: 10 fold
Compound: LGN TPR4-7 (aa 191-350) (domain or fragment)

Kd (Mud peptide (Drosophila)): 230 nM
Kd [3]: 67100 nM
Kd [4]: 31700 nM
Kd [5]: 47 nM
Compound: LGN(15-350) (domain or fragment)
